ChEMBL document CHEMBL1124035, “1-Amino-substituted 4-methyl-5H-pyrido[4,3-b]indoles (gamma-carbolines) as tricyclic analogues of ellipticines: a new class of antineoplastic agents” (1988)

How the values were obtained:
Mus musculus [1] = assay: Median survival day in P388 leukemia model when a dose of 40 mg/kg administered intraperitoneally; assay type: functional; settings: route intraperitoneal
Procedure, shortened: (§1)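 P388 leukaemia in CDF1 hybrid mice, 10 per group. At D0, 10^6 viable cells were inoculated ip, followed by a single ip dose of drug in distilled water on D1. Weight change, median survival day, T/C (treated/control median survival × 100) and survivors at D30 were recorded. Controls were 20 mice.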

Mus musculus [2] = assay: Median survival day in P388 leukemia model when a dose of 80 mg/kg administered intraperitoneally; assay type: functional; settings: route intraperitoneal; procedure, shortened: as §1
Mus musculus [3] = assay: Antitumor activity against B16 melanoma cells at a dose of 30 mg/kg administered intraperitoneally to mice; assay type: functional; settings: route intraperitoneal
Procedure, shortened: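 Hybrid BD F1 mice were inoculated ip at D0 with 0.5 mL of B16 melanoma homogenate (1 g tumor in 10 mL physiological serum). Drugs were given ip daily D1-9. Cisplatin 0.5 mg/kg was the positive control under the same schedule.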

Mus musculus [4] = assay: Antitumor activity against P388 leukemia in mice at a dose of 20 mg/kg administered intraperitoneally for 5 days; assay type: functional; settings: route intraperitoneal
Procedure, shortened: (§2)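 CDF1 hybrid male or female mice, 10 per group, were inoculated ip with 10^6 viable P388 cells on day 0. Drugs in distilled water were given ip (0.1 mL/10 g body weight) daily D1-5. Vehicle, 5-fluorouracil and BD 84 were given the same way. T/C = median survival day of treated / controls × 100; T/C > 128% was significant; cures counted at D60.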

Mus musculus [5] = assay: Survivors at day 30 when a dose of 40 mg/kg to P388 leukemia model; 0/10; assay type: functional
Mus musculus [6] = assay: Weight change in g when a dose of 10 mg/kg administered intraperitoneally to P388 leukemia infected mice; assay type: functional; settings: route intraperitoneal
Procedure, shortened: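 P388 model with a single ip dose. Mice (10 per group) were inoculated ip at D0 with 10^6 P388 cells and given one ip drug dose at D1. Body-weight change (g), median survival day, T/C and survivors at D30 were recorded.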

Mus musculus [7] = assay: Median survival day of B16 melanoma infected mice, when a dose of 2.5 mg/kg administered intraperitoneally; assay type: functional; settings: route intraperitoneal
Procedure, shortened: (§3)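 B16 melanoma in hybrid BD F1 mice. At D0 each mouse was inoculated ip with 0.5 mL of homogenate made from 1 g of tumour in 10 mL of physiological serum. Compounds were given ip daily at the stated doses for 9 days (D1-9), with cis-platinum 0.5 mg/kg under the same schedule as positive control.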

Mus musculus [8] = assay: Median survival day of P388 leukemia infected mice, when a dose of 10 mg/kg administered intraperitoneally; assay type: functional; settings: route intraperitoneal; procedure, shortened: as §1
Mus musculus [9] = assay: Median survival day of P388 leukemia infected mice, when a dose of 5 mg/kg administered intraperitoneally; assay type: functional; settings: route intraperitoneal; procedure, shortened: as §1
Mus musculus [10] = assay: Median survival day in P388 cell line when a dose of 100 mg/kg administered intravenously to mice; assay type: functional; settings: route intravenous
Procedure, shortened: (§4)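 P388 leukaemia in CDF1 hybrid mice, 10 per group. At D0, 10^6 viable cells were inoculated ip, followed by a single iv dose on D1. Weight change, median survival day, T/C (treated/control median survival × 100) and survivors at D30 were recorded.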

Mus musculus [11] = assay: Median survival day in P388 cell line when a dose of 20 mg/kg administered intraperitoneally to mice; assay type: functional; settings: route intraperitoneal; procedure, shortened: as §1
Mus musculus [12] = assay: Antitumor activity against P388 cells at a dose of 5 mg/kg administered intraperitoneally to mice; assay type: functional; settings: route intraperitoneal
Mus musculus [13] = assay: Antitumor activity against P388 cells at a dose of 10 mg/kg administered intraperitoneally to mice; assay type: functional; settings: route intraperitoneal
Mus musculus [14] = assay: Survivors at day D32 when a dose of 25 mg/kg administered intravenously to mice (C38 adenocarcinoma cell lines) when tested in 10 mice; assay type: functional; settings: route intravenous
Procedure, shortened: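 Hybrid BDF1 mice, 10 per test, were implanted sc with a standard 3-mm³ fragment of C38 colon adenocarcinoma. Drug was given iv either on D1 alone or on D2 and D9. Animals were followed per NCI (Geran) protocol.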

Mus musculus [15] = assay: Antitumor activity against P388 leukemia in mice at a dose of 1.5 mg/kg administered intraperitoneally for 5 days; assay type: functional; settings: route intraperitoneal; procedure, shortened: as §2
Mus musculus [16] = assay: Survivors at day 30 when a dose of 10 mg/kg administered to P388 leukemia infected when tested in 10 mice; assay type: functional; procedure, shortened: as §1
Mus musculus [17] = assay: Survivors at day 60 when a dose of 5 mg/kg to B16 melanoma infected when tested in 10 mice; assay type: functional
Mus musculus [18] = assay: Antitumor activity against P388 leukemia in intraperitoneally for 5 days; assay type: functional; procedure, shortened: as §2
Mus musculus [19] = assay: Antitumor activity against C38 adenocarcinoma model at a dose of 25 mg/kg administered intravenously in mice; tumor volume at D38 (T/C); assay type: functional; settings: route intravenous
Procedure, shortened: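 Hybrid BD F1 mice, 10 per group, were implanted sc with a standard 3-mm3 C38 colon adenocarcinoma fragment. Drugs were given iv at the stated doses on D1 or on D2 + D9. Read-out was tumor size in treated versus control mice (T/C) at the day stated.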

Mus musculus [20] = assay: Median survival day of B16 melanoma infected micee when a dose of 5 mg/kg administered intraperitoneally; assay type: functional; settings: route intraperitoneal; procedure, shortened: as §3
Mus musculus [21] = assay: Median survival day in P388 leukemia mice model when a dose of 100 mg/kg administered intravenously; assay type: functional; settings: route intravenous; procedure, shortened: as §4
Mus musculus [22] = assay: Median survival day in P388 leukemia model when a dose of 50 mg/kg administered intravenously to mice; assay type: functional; settings: route intravenous; procedure, shortened: as §4
Mus musculus [23] = assay: Antitumor activity against L1210 cells at a dose of 40 mg/kg administered intravenously to mice; assay type: functional; settings: route intravenous
Procedure, shortened: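 P388 (10^6 cells) or L1210 (10^5 cells) leukemia was inoculated ip in mice at D0, followed by a single iv drug treatment on D1. Weight change was recorded. T/C % = median survival day of treated / controls × 100; survivors noted at D30; 10-15 mice per group.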

Mus musculus [24] = assay: Antitumor activity against P388 cells at a dose of 10 mg/kg administered intraperitoneally to P388 leukemia model; assay type: functional; settings: route intraperitoneal
Procedure, shortened: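 Mice were inoculated ip with 10^6 P388 leukemia cells at D0, then given a single ip drug dose on D1. Weight change was recorded. T/C % = median survival day of treated / controls × 100; survivors counted at D30; 10 mice per dose group, 20 controls.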

Mus musculus [25] = assay: In vivo toxicity test on P388 cells at a dose of 100 mg/kg administered intravenously to P388 leukemia mice model; assay type: functional; settings: route intravenous
Procedure, shortened: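 Mice (10 per group) were inoculated ip at D0 with 10^6 P388 leukemia cells and given a single iv dose at D1. Read-outs were weight change (g), median survival day, T/C % versus controls and survivors at D30.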

Mus musculus [26] = assay: Weight change in g when a dose of 20 mg/kg intravenous administration to L1210 leukemia mice model; assay type: functional
Procedure, shortened: (§5)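 Mice received 10^5 L1210 leukemia cells ip at D0, then a single iv drug dose at D1. Read-outs were weight change (g), median survival day, T/C % and survivors at D30.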

Mus musculus [27] = assay: Weight change in g when a dose of 40 mg/kg intravenous administration to L1210 leukemia mice model; assay type: functional; procedure, shortened: as §5
Mus musculus [28] = assay: Survivors at day 60 when a dose of 10 mg/kg to B16 melanoma infected mice; 0/10
Mus musculus [29] = assay: Survivors at day 60 when a dose of 2.5 mg/kg to B16 melanoma infected mice; 0/10

## CCN(CC)CCCNc1[nH]cc(C)c2nc3ccc(O)cc3c1-2
Mus musculus [1]
  Median survival day: 15.9
Mus musculus [2]
  Median survival day: 2.3
Mus musculus [3]
  T/C: 33%
Mus musculus [4]
  T/C: 238%
Mus musculus [5]
  Survivors: 0

## Cc1cnc(NCCCN(C)C)c2c3cc(O)ccc3n(C)c12
Mus musculus [6]
  Weight change: -1.4 g
Mus musculus [7]
  Median survival day: 32.6
Mus musculus [8]
  Median survival day: 19
Mus musculus [9]
  Median survival day: 19.75
Mus musculus [10]
  Median survival day: 25.75
Mus musculus [11]
  Median survival day: 18.75
Mus musculus [12]
  T/C: 173%
Mus musculus [13]
  T/C: 167%
Mus musculus [14]
  Survivors: 10
Mus musculus [15]
  T/C: 164%
Mus musculus [16]
  Survivors: 1
Mus musculus [17]
  Survivors: 1
Mus musculus [18]
  T/C: Toxic
Mus musculus [19]
  Tumor volume: 0%

## CCN(CC)CCCNc1ncc(C)c2c1c1cc(O)ccc1n2C
Mus musculus [20]
  Median survival day: 41.25
Mus musculus [21]
  Median survival day: 24.3
Mus musculus [22]
  Median survival day: 19
Mus musculus [23]
  T/C: 149%
Mus musculus [24]
  T/C: 156%
Mus musculus [25]
  T/C: 223%
Mus musculus [26]
  Weight change: -0.4 g
Mus musculus [27]
  Weight change: -0.2 g
Mus musculus [28]
  Survivors: 0
Mus musculus [29]
  Survivors: 0
